According to ChEMBL document CHEMBL1145787, “Synthesis and structure-activity relationship of N-substituted 4-arylsulfonylpiperidine-4-hydroxamic acids as novel, orally active matrix metalloproteinase inhibitors for the treatment of osteoarthritis” (J Med Chem, 2003):
pIC50: −log10 of the molar value.

Assays:
[1] = biological target: Matrix metalloproteinase-9 (Homo sapiens, UniProt P14780); experiment: In vitro inhibitory activity against matrix metalloprotease-9.
[2] = In vivo inhibitory activity against Matrix metalloprotease enzyme by dialysis implant assay, value are relative to activity of CGS-27023 (64+/-3) at 25 mg/kg. po; format: functional
[3] = In vivo inhibition of Matrix metalloprotease enzyme by Sponge-wrapped cartilage assay, value are relative to activity of RS-130830 (27+/-3) at 10 mg/kg. po. bid; format: functional
[4] = biological target: T1, Disintegrin and metalloproteinase domain-containing protein 17 (Homo sapiens, UniProt P78536)
T1 sequence (P78536 whole entry, the tested form may be a part): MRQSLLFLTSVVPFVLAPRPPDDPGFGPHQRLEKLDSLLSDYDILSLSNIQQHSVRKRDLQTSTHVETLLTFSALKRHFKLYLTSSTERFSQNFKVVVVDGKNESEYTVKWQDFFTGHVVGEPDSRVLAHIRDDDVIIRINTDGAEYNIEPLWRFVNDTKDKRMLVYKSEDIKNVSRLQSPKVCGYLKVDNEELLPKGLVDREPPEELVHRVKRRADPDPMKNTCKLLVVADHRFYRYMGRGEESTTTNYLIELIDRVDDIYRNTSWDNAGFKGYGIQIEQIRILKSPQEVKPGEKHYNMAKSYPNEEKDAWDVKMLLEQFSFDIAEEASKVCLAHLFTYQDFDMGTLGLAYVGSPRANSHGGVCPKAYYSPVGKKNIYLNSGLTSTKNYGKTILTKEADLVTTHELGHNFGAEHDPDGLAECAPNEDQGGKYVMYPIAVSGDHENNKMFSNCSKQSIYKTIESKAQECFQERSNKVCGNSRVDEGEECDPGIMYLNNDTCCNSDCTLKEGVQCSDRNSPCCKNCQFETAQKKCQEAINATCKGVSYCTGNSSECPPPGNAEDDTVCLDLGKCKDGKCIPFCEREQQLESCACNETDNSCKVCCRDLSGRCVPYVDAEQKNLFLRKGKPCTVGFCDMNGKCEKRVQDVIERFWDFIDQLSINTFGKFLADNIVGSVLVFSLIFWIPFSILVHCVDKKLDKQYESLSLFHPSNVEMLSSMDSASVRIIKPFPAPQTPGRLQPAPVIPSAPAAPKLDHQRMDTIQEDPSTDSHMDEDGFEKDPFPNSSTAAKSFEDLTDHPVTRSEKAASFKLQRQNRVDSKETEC

Interstitial collagenase = biological target: T2, Interstitial collagenase (Homo sapiens, UniProt P03956); experiment: In vitro inhibitory activity against matrix metalloprotease-1
T2 sequence (P03956 whole entry): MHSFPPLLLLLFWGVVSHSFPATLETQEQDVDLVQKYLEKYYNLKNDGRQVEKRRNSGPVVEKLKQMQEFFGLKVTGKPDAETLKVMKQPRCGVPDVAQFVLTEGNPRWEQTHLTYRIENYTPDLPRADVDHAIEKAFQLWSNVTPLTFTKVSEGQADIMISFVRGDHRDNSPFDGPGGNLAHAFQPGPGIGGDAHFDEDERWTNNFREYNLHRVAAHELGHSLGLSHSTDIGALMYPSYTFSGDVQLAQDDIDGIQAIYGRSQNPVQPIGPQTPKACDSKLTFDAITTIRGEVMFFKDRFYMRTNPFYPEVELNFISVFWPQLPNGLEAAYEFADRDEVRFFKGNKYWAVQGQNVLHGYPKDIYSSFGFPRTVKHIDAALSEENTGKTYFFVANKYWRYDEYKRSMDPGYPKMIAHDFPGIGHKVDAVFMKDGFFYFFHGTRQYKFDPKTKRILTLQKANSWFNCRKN

Collagenase 3 = Collagenase 3 (Homo sapiens, UniProt P45452)
[5] = In vivo inhibitory activity against Matrix metalloprotease enzyme by dialysis implant assay, value is relative to activity of CGS-27023 (35+/-3) at 25 mg/kg. po; format: functional
[6] = biological target: T1, Disintegrin and metalloproteinase domain-containing protein 17; experiment: Inhibition of Tumor necrosis factor alpha converting enzyme (TACE) at 10 uM
Method in brief: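 Dose–response curves were not generated when inhibition was below 60% at 10 μM.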

[7] = In vivo inhibitory activity against Matrix metalloprotease enzyme by dialysis implant assay, value are relative to activity of CGS-27023 (41+/-4) at 25 mg/kg. po; format: functional
[8] = biological target: T1, Disintegrin and metalloproteinase domain-containing protein 17; experiment: In vitro inhibitory activity against tumor necrosis factor alpha converting enzyme (TACE).
[9] = In vivo inhibition of Matrix metalloprotease enzyme by Sponge-wrapped cartilage assay, value is relative to activity of RS-130830 (39+/-2) at 10 mg/kg. po. bid; format: functional
[10] = In vivo inhibitory activity against Matrix metalloprotease enzyme by dialysis implant assay, value is relative to activity of CGS-27023 (65+/-2) at 25 mg/kg. po; format: functional

Matrix metalloproteinase-9, sequence (P14780 whole entry): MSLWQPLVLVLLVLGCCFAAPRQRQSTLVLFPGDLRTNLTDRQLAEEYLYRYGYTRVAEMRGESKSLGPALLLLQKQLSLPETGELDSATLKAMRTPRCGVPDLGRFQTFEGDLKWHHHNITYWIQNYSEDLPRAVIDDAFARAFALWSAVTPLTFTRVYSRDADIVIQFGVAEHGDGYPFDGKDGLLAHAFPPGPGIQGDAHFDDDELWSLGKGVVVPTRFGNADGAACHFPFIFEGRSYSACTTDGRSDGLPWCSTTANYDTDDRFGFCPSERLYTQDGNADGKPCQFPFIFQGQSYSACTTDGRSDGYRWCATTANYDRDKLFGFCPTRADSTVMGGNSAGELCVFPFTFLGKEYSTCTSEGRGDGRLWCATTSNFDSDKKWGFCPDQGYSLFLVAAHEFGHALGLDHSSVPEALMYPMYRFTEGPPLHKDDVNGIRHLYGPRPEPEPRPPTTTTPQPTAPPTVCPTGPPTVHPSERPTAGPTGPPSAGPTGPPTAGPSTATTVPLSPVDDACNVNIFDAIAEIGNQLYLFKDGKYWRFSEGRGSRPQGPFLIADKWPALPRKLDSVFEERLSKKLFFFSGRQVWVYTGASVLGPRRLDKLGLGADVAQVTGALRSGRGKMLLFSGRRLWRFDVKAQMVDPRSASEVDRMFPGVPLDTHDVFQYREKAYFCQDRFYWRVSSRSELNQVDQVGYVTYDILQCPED

| Compound | pIC50 [1] | inhibition in vivo at 25 mg/kg [2] [%] | inhibition in vivo at 10 mg/kg [3] [%] | pIC50 [4] | pIC50 (Interstitial collagenase) | pIC50 (Collagenase 3) | inhibition in vivo at 25 mg/kg [5] [%] | inhibition [6] [%] | inhibition in vivo at 25 mg/kg [7] [%] | pIC50 [8] | inhibition in vivo at 10 mg/kg [9] [%] | inhibition in vivo at 25 mg/kg [10] [%] |
| --- | --- | --- | --- | --- | --- | --- | --- | --- | --- | --- | --- | --- |
| CCC(CC)Oc1ccc(S(=O)(=O)C2(C(=O)NO)CCN(Cc3ccccc3)CC2)cc1 | 7.85 | 68 | 27 | 7.41 | 5.50 | 8.30 |  |  |  |  |  |  |
| CCCCOc1ccc(S(=O)(=O)C2(C(=O)NO)CCN(Cc3ccc(F)cc3)CC2)cc1 |  |  |  |  |  | 8.30 | 48 | 39 |  |  |  |  |
| COc1ccc(S(=O)(=O)C2(C(=O)NO)CCN(Cc3ccc(-c4cccs4)cc3)CC2)cc1 | 7.96 |  |  |  | 6.27 | 8.52 |  |  | 12 | 6.56 |  |  |
| CN1CCC(C(=O)NO)(S(=O)(=O)c2ccc(Oc3ccc(Cl)cc3)cc2)CC1 |  |  |  |  |  | 8.70 |  |  |  |  | 73 | 91 |
